Laboratory results published in the RNAGym collection of RNA variant scans (doi:10.1101/gad.245936.114).
This sample holds only a part of the variants without activity.

B1: tRNA (parent)
chain: CUCUCGGUAGCCAAGUUGGUUUAAGGCGCAAGACUUUAAUUUAUCACUACGAAAUCUUGAGAUCGGGCGUUCGACUCGCCCCCGGGAGAUUUUUUCCUCGAGCAA

Variants of: B1
Test: nonsense suppression (GFP-seq) (ratio to wild type); higher = more function; SUP4oc tRNA, yeast GFP reporter sort-seq
Method in brief: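 Yeast were grown in raffinose/galactose medium with 80 mg/L adenine, each strain bearing a genome-integrated ochre-suppressor tRNA variant from a ~3% random-mutation library, a galactose-driven GFP ochre reporter, and RFP. After sorting into GFP/RFP bins, every bin was sequenced on an Illumina platform at phred ≥30. The GFPSEQ value, a measure of nonsense suppression, is the weighted bin median GFP/RFP relative to the unmutated parent tRNA, using each variant's estimated cell share per bin as the weight. Only variants with ≥100 reads and ≥30 cells were included.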

Variant | nonsense suppression
A14C U16G U55C | ≤ 0.026
C11U G19U C64A | ≤ 0.026
G26C C81U | ≤ 0.026
G28A A31G | 0.98
U4C G15A | 0.746
G28U A54U | ≤ 0.026
C11A C12A U17G U22G G66A U76C A89C | ≤ 0.026
G26U U70G C79U | ≤ 0.026
G15A A33G | 0.0395
U2C A31G | 0.0356
U57C G61A | 0.0312
U16A G19C U70G C72G | ≤ 0.026
G28U U71G | ≤ 0.026
C1G G25A G65A C83G | ≤ 0.026
G78U | 0.63
U63A G66U U71A A87G | ≤ 0.026
U16A U20G | 1.11
A9G C29U C75G | 0.252
A54U C56G C72A | ≤ 0.026
C1A U4G C11U | ≤ 0.026
C12U A60G | 0.406
A23U G65C C72A | ≤ 0.026
U2A U4G | 0.203
U22A U76C | 0.967

Variant | nonsense suppression
U4C | 0.585
G7A G10U U20A U35G U57G U63C | ≤ 0.026
G61A A62U | 0.311
G19A C64G C68U C82A | ≤ 0.026
C5A U55C A89G | ≤ 0.026
U2C U4C A13G | 0.205
G6A G78A | 0.037
A13U A24U | 0.863
U17A A31G C72G U76A G78U | ≤ 0.026
C29U U76C | 0.772
G6U A9U | 0.0343
U16A C82U | 0.886
U20C U35C | 0.0559
U17C U76C | 1.09
U16G U57A C64U G66U G69A | ≤ 0.026
U21A A54U | 0.737
G26C C34U G61A C82A G85C G86A | ≤ 0.026
U21G A23C | ≤ 0.026
G61C A87C | 0.0361
C34G G69C | ≤ 0.026
A13U C81G | 0.0578
U22G C75U | 0.981
A30G G61A | 0.75
G28A G78C | 0.0938

Variant | nonsense suppression
U57C G85A | 0.757
U2C C68U A87G | 1.13
C1U A9U A13C C64U | ≤ 0.026
U17C G28A G61C | 0.716
C5A G19U U55G A60U | ≤ 0.026
C75U G85A | 1.06
A54U A89C | ≤ 0.026
A9U A14U | 0.0588
U20A | 1.18
C3G A9G G59U | ≤ 0.026
C3G G61C | 0.0292
G7A G59A U71G G73A G84A G85U | ≤ 0.026
C12G U21A G59U | ≤ 0.026
C68U | 1.05
U63G A87U | 0.0518
U16G C29U | 1.11
C5U C75A | 0.209
U4G C56U | 0.0355
G73U C81U | 0.0263
G65U G86A | ≤ 0.026
G10U U21C A74U | ≤ 0.026
G10A G85U | ≤ 0.026
U22A G73A | 0.325
G18C A54C G84U | ≤ 0.026

Variant | nonsense suppression
C1G C3G G25A C27U | ≤ 0.026
C5G A74G | ≤ 0.026
C3U G86A | 1.07
A60C G66C | ≤ 0.026
A9U C77U | 0.0389
A54C G85C | 0.0904
A33G A74C C80A | ≤ 0.026
U17C G61C | 0.769
G78A G84U | 0.0325
A13C A33U | 0.0508
A9G G61A A87G | 0.188
G28C A89G | 0.0403
G59C G66U C83A A87C | ≤ 0.026
C11A A60C | ≤ 0.026
A33C C56A U58G G85U | ≤ 0.026
U17G C68A G69U | ≤ 0.026
U57G G85C | ≤ 0.026
C12U A31G G65A | ≤ 0.026
G19C U21C G66C G84A G86A | ≤ 0.026
C5A U8A | ≤ 0.026
A33U G69C G73A | ≤ 0.026
U4G C77U | 0.0723
A31G G84A | ≤ 0.026
G10A U63G | 0.0314

Variant | nonsense suppression
G7U U22A | ≤ 0.026
U22A A23C | 0.153
U55C U76A | 0.15
U20A U22C | 1.11
C5U G10A A13G G73A C75A G86C | ≤ 0.026
U16A C29U | 0.186
U20C G28A | 0.192
C12G U70A | ≤ 0.026
G18U U55C | 0.0402
U20A A24C | 0.192
C83U G86A | ≤ 0.026
U20G A30U | 0.444
C3U U4C C5G G7U U8A A9G G10C C12A U17A U57A | ≤ 0.026
G19C U63C C83A | 0.789
U16C C82G | ≤ 0.026
G6C U20G | ≤ 0.026
A24U G85A A87G | 0.215
U22G U55C U57A G65A | ≤ 0.026
U63A C75G | 1.13
G25C C27G | ≤ 0.026
G7C G19C G66U G69C | ≤ 0.026
C3A G6A U71G | ≤ 0.026
A13U G65U | 0.0575
C1A A30G G85A | 0.0742

Variant | nonsense suppression
C12U A13C | 0.2
U2C G78A | 0.0386
A24U A30U | 0.0403
G73A G85A | 1.03
G19U A24G G78C A89C | ≤ 0.026
C1G U16A | 0.777
A13U G32C C56G C75U | 0.912
G19C G67C | ≤ 0.026
G28C A60U U70C | ≤ 0.026
U4C A60C | 1.04
U57A C82A | ≤ 0.026
G28U A60C | 0.669
A14C C56A C81G | ≤ 0.026
A13C G18C U20G A31U | 0.134
A24U U63A | 0.119
U8G G25U A54U U70G G73C | ≤ 0.026
U21A C83G G88U | ≤ 0.026
A31G U70C | 0.0279
A54C U58A | 0.135
U17C U35G G61C U76C | ≤ 0.026
U20G U55C A74G | ≤ 0.026
G6A U55G | ≤ 0.026
C34G U70G | ≤ 0.026
C1A A62G A74C G84A | ≤ 0.026

Variant | nonsense suppression
A14C A31U A33U | ≤ 0.026
U21G G66C | ≤ 0.026
A31U U63A | 0.0391
C1U G69C G73C | ≤ 0.026
A14G U35C | ≤ 0.026
G10A C72A C80A | ≤ 0.026
C3A U35C | ≤ 0.026
C3A U35A | ≤ 0.026
U4C G85A | 0.625
A9C U76C | 0.929
C12U C29U | 0.206
U21G U70C | ≤ 0.026
A9G A30G G61A | 0.291
G10A G32C | ≤ 0.026
C1U C3U C64G G69U | ≤ 0.026
C3U G61C | 0.164
U58C G73A | 0.0472
U4C U57G | 0.0337
A54C C81U | 0.21
U21C C56G U70C C75G | ≤ 0.026
C34A C68A A87U | ≤ 0.026
U16C A23G G28U | ≤ 0.026
A24U U76C | 0.131
